Assay results reported in ChEMBL document CHEMBL3286372, “Design, synthesis and structure-activity relationship of novel semi-synthetic flavonoids as antiproliferative agents” (2014).

What was measured:
[1] = system: PC-3; test: Growth inhibition of human PC3 cells at 10 uM after 48 hrs by sulforhodamine B assay relative to control; format: functional; details: PC-3, 48 h, read-out: GI
Summary of the method: (§1)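 NCI-60 primary screen at a single 10 µM dose. Continuous 48 h exposure, with growth or viability estimated by sulforhodamine B protein staining. Reported as percent growth inhibition of treated cells relative to untreated growth.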

[2] = Growth inhibition of human OVCAR3 cells at 10 uM after 48 hrs by sulforhodamine B assay relative to control; format: functional; details: OVCAR-3, 48 h, read-out: GI; summary of the method: as §1
[3] = system: M14; test: Growth inhibition of human M14 cells at 10 uM after 48 hrs by sulforhodamine B assay relative to control; format: functional; details: M14, 48 h, read-out: GI
Summary of the method: (§2)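 NCI-60 primary screen at a single dose of 10 µM with 48 h continuous exposure. Growth or viability read by sulforhodamine B protein staining and expressed as percent growth inhibition versus untreated cells.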

[4] = system: Ehrlich; test: Antitumor activity against mouse EAC cells allografted in BALB mouse assessed as tumor growth inhibition at 3 mg/kg, ip for 5 days relative to control; format: functional; details: 120 h, route intraperitoneal, read-out: TGI
Summary of the method: (§3)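 Female BALB mice; Ehrlich ascites carcinoma cells, 2×10^5 cells/mouse in 0.2 ml saline, injected s.c. into the left hind leg and grown 2 wk. Daily i.p. saline (control), 3 or 6 mg/kg for 5 days. Caliper size V = 0.4×a(b)^2, taken just before the first dose and 24 h after the last. Mean ± SEM, n = 6; ANOVA with Tukey-Kramer.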

[5] = system: Mus musculus; test: Decrease in cyclin D1 level in tumor of BALB mouse allografted with mouse EAC cells at 6 mg/kg, ip for 5 days competitive ELISA relative to control; format: functional, Ehrlich; design: scale not given: the % may be the effect or the level left; details: route intraperitoneal
Summary of the method: (§4)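 Mice bearing s.c. Ehrlich tumours (2×10^5 EAC cells, grown 2 wk) were given daily i.p. saline, 3 or 6 mg/kg for 5 days. Tumours were excised, washed in cold saline and blotted, and a 10% homogenate was made in phosphate buffered saline. Cyclin D1 was measured by competitive ELISA with samples in duplicate. Mean ± SEM, n = 6.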

[6] = system: NCI-H23; test: Growth inhibition of human NCI-H23 cells at 10 uM after 48 hrs by sulforhodamine B assay relative to control; format: functional; details: NCI-H23, 48 h, read-out: GI; summary of the method: as §1
[7] = system: Ehrlich; test: Antitumor activity against mouse EAC cells allografted in ip dosed BALB mouse assessed as tumor growth inhibition administered for 5 days; format: functional, organism-based; summary of the method: as §3
[8] = Growth inhibition of human NCI-ADR-RES cells at 10 uM after 48 hrs by sulforhodamine B assay relative to control; format: functional; details: read-out: GI; summary of the method: as §1
[9] = system: HCT-116; test: Growth inhibition of human HCT116 cells at 10 uM after 48 hrs by sulforhodamine B assay relative to control; format: functional; details: HCT-116, 48 h, read-out: GI; summary of the method: as §2
[10] = Growth inhibition of human LOXIMVI cells at 10 uM after 48 hrs by sulforhodamine B assay relative to control; format: functional; details: LOX IMVI, read-out: GI; summary of the method: as §2
[11] = Growth inhibition of human PC549 cells after 48 hrs by coulter counting analysis; format: functional
Summary of the method: (§5)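 Five-dose NCI-60 follow-up, 0.01–100 µM, made from DMSO stock in buffered saline (final DMSO <1%), in duplicate wells. Cells in RPMI 1640 with 10% FBS at 6×10^4 cells/ml, 37 °C, 5% CO2, 48 h. Cells diluted tenfold in saline, Coulter-counted and corrected for dilution. GI50, TGI and LC50 taken from log concentration–percent growth curves.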

[12] = system: Mus musculus; test: Decrease in cyclin D1 level in tumor of BALB mouse allografted with mouse EAC cells at 3 mg/kg, ip for 5 days competitive ELISA relative to control; format: functional, Ehrlich; design: scale not given: the % may be the effect or the level left; details: route intraperitoneal; summary of the method: as §4
[13] = system: ACHN; test: Growth inhibition of human ACHN cells at 10 uM after 48 hrs by sulforhodamine B assay relative to control; format: functional; details: read-out: GI; summary of the method: as §2
[14] = Growth inhibition of human HCT15 cells at 10 uM after 48 hrs by sulforhodamine B assay relative to control; format: functional; details: HCT-15, 48 h, read-out: GI; summary of the method: as §2
[15] = system: HL-60(TB); test: Growth inhibition of human HL-60(TB) cells at 10 uM after 48 hrs by sulforhodamine B assay relative to control; format: functional; details: HL-60, 48 h, read-out: GI
Summary of the method: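 Single-dose primary screen at 10 µM across the NCI 60 panel, 48 h continuous exposure. Growth estimated by sulforhodamine B protein staining and reported as percentage growth inhibition relative to untreated control.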

[16] = system: Mus musculus; test: Increase in GSK-3beta level in tumor of BALB mouse allografted with mouse EAC cells at 3 mg/kg, ip for 5 days by competitive ELISA relative to control; format: functional, Ehrlich; details: route intraperitoneal
Summary of the method: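 Female BALB mice bearing subcutaneous EAC tumours (2×10^5 cells in left hind leg, grown 2 wk). Dosed i.p. daily for 5 days; controls received saline. Excised tumours washed in cold saline and homogenised at 10% in PBS. GSK-3β measured by competitive ELISA, samples in duplicate. Change versus untreated controls, mean ± SEM, n = 6.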

[17] = system: CCRF-CEM; test: Growth inhibition of human CCRF-CEM cells at 10 uM after 48 hrs by sulforhodamine B assay relative to control; format: functional; details: read-out: GI; summary of the method: as §2
[18] = Growth inhibition of human UACC257 cells at 10 uM after 48 hrs by sulforhodamine B assay relative to control; format: functional; details: UACC-257, 48 h, read-out: GI
Summary of the method: (§6)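 NCI-60 primary single-dose screen at 10 µM with continuous 48 h exposure. Cell viability/growth read by sulforhodamine B protein staining. Reported as percent growth inhibition relative to untreated cells.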

[19] = system: U-251; test: Growth inhibition of human U251 cells at 10 uM after 48 hrs by sulforhodamine B assay relative to control; format: functional; details: U-251, 48 h, read-out: GI; summary of the method: as §6
[20] = Growth inhibition of human […] cells after 48 hrs by coulter counting analysis; format: functional
Summary of the method: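 NCI five-dose screen at 0.01-100 µM, diluted from DMSO stocks in buffered saline (final DMSO <1%). Cells at 6×10^4 cells/ml in RPMI 1640 with 10% FBS, in duplicate wells, at 37 °C under 5% CO2 for 48 h. Cells diluted tenfold in saline and Coulter-counted. GI50, TGI and LC50 taken from log concentration-growth inhibition curves.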

[21] = Growth inhibition of human UO31 cells at 10 uM after 48 hrs by sulforhodamine B assay relative to control; format: functional; details: UO-31, 48 h, read-out: GI; summary of the method: as §6
[22] = system: SNB-75; test: Growth inhibition of human SNB75 cells at 10 uM after 48 hrs by sulforhodamine B assay relative to control; format: functional; details: SNB-75, 48 h, read-out: GI; summary of the method: as §1
[23] = system: CAKI-1; test: Growth inhibition of human CAKI-1 cells at 10 uM after 48 hrs by sulforhodamine B assay relative to control; format: functional; details: CAKI-1, 48 h, read-out: GI; summary of the method: as §2
[24] = system: SR; test: Growth inhibition of human SR cells after 48 hrs by coulter counting analysis; format: functional; summary of the method: as §5
[25] = system: MDA-MB-435; test: Growth inhibition of human MDA-MB-435 cells at 10 uM after 48 hrs by sulforhodamine B assay relative to control; format: functional; details: MDA-MB-435, 48 h, read-out: GI; summary of the method: as §2
[26] = system: SR; test: Growth inhibition of human SR cells at 10 uM after 48 hrs by sulforhodamine B assay relative to control; format: functional; details: read-out: GI; summary of the method: as §1

Q: Which inhibition of growth at 10 µM [1] does the source give for `COc1c2occc2c(OC)c2c(=O)c(CN3CCOCC3)c(/C=C/c3ccc(N(C)C)cc3)oc12` here?
A: 87%

Q: What about the inhibition of growth at 10 µM [2] of the same compound?
A: 88%

Q: And the inhibition of growth at 10 µM [3]?
A: 63%

Q: And the inhibition in vivo at 3 mg/kg [4]?
A: 62.1%

Q: And the Activity [5]?
A: 59.1%

Q: And the inhibition of growth at 10 µM [6]?
A: 80%

Q: And the TGI [7]?
A: Dose-dependent effect

Q: And the inhibition of growth at 10 µM [8]?
A: 87%

Q: And the inhibition of growth at 10 µM [9]?
A: 82%

Q: And the inhibition of growth at 10 µM [10]?
A: 65%

Q: And the GI50 [11]?
A: 2870 nM

Q: And the Activity [12]?
A: 40.6%

Q: And the inhibition of growth at 10 µM [13]?
A: 89%

Q: And the inhibition of growth at 10 µM [14]?
A: 67%

Q: What about the inhibition of growth at 10 µM [15] of the same compound?
A: 64%

Q: And the Activity [16]?
A: 101.5%

Q: What about the inhibition of growth at 10 µM [17] of the same compound?
A: 95%

Q: What about the inhibition of growth at 10 µM [18] of the same compound?
A: 76%

Q: And the inhibition of growth at 10 µM [19]?
A: 69%

Q: What about the GI50 [20] of the same compound?
A: 1680 nM

Q: And the inhibition of growth at 10 µM [21]?
A: 63%

Q: And the inhibition of growth at 10 µM [22]?
A: 99%

Q: Which inhibition of growth at 10 µM [6] does the source give for `C=CCc1c2c(c(OC)c3ccoc13)C(=O)/C(=C/c1ccccc1OC)O2` here?
A: 80%

Q: What about the inhibition of growth at 10 µM [8] of the same compound?
A: 65%

Q: And the inhibition of growth at 10 µM [9]?
A: 79%

Q: What about the inhibition of growth at 10 µM [10] of the same compound?
A: 62%

Q: What about the inhibition of growth at 10 µM [23] of the same compound?
A: 62%

Q: And the inhibition of growth at 10 µM [17]?
A: 63%

Q: And the GI50 [24]?
A: 3160 nM

Q: What about the inhibition of growth at 10 µM [22] of the same compound?
A: 64%

Q: With `COc1c(C(=O)/C=C/c2ccccc2)c(O)cc2occc12` as the compound, how does the inhibition of growth at 10 µM [8] read?
A: 68%

Q: And the inhibition of growth at 10 µM [9]?
A: 68%

Q: And the inhibition of growth at 10 µM [25]?
A: 68%

Q: What about the inhibition of growth at 10 µM [17] of the same compound?
A: 65%

Q: What about the GI50 [24] of the same compound?
A: 3270 nM

Q: What about the inhibition of growth at 10 µM [26] of the same compound?
A: 72%

Q: And the inhibition of growth at 10 µM [21]?
A: 60%

Q: And the inhibition of growth at 10 µM [22]?
A: 86%

Q: With `COc1c(C(=O)/C=C/c2ccc(Cl)cc2)c(O)c(Br)c2occc12` as the compound, how does the GI50 [11] read?
A: 2540 nM

Q: And the GI50 [20]?
A: 3120 nM

Q: For `COc1ccccc1/C=C/C(=O)c1c(O)cc2occc2c1OC`, which inhibition of growth at 10 µM [9] is on record?
A: 66%

Q: What about the inhibition of growth at 10 µM [25] of the same compound?
A: 74%

Q: And the inhibition of growth at 10 µM [17]?
A: 63%

Q: And the inhibition of growth at 10 µM [26]?
A: 62%

Q: Which inhibition of growth at 10 µM [1] does the source give for `COc1c2occc2c(OC)c2c(=O)c(CN3CCOCC3)c(/C=C/c3ccc(Cl)cc3)oc12` here?
A: 72%

Q: And the inhibition of growth at 10 µM [2]?
A: 68%

Q: What about the inhibition of growth at 10 µM [23] of the same compound?
A: 61%

Q: And the inhibition of growth at 10 µM [13]?
A: 66%

Q: What about the inhibition of growth at 10 µM [15] of the same compound?
A: 60%

Q: What about the inhibition of growth at 10 µM [17] of the same compound?
A: 81%

Q: And the inhibition of growth at 10 µM [21]?
A: 61%

Q: For `C=CCc1c(O)c(C(=O)/C=C/c2ccc(Cl)cc2)c(OC)c2ccoc12`, which GI50 [24] is on record?
A: 2770 nM

Q: Which GI50 [24] does the source give for `C=CCc1c(O)c(C(=O)/C=C/c2ccccc2)c(OC)c2ccoc12` here?
A: 2150 nM
